# Test results reported in ChEMBL document CHEMBL3421533, “The Discovery of Orally Bioavailable Tyrosine Threonine Kinase (TTK) Inhibitors: 3-(4-(heterocyclyl)phenyl)-1H-indazole-5-carboxamides as Anticancer Agents” (J Med Chem, 2015).
# Key:
# SW48 [1] = test: Cytotoxicity against human SW48 cells after 5 days by sulforhodamine B assay; format: functional; settings: SW48, 120 h
# Method in brief: (§1)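 Cancer lines were seeded at 800–6000 cells per well according to growth rate, 24 h before compound overlay. After culture, cells were fixed in situ and stained with sulforhodamine B. GI50 values were derived by curve fitting.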
# HT-29 = test: Cytotoxicity against human HT-29 cells after 5 days by sulforhodamine B assay; format: functional; settings: HT-29, 120 h; method in brief: as §1
# Cytochrome P450 3A4 = Cytochrome P450 3A4 (Homo sapiens, UniProt P08684); test: Inhibition of human CYP3A4 using BFC as substrate preincubated for 10 mins followed by enzyme/substrate addition measured after 30 mins by fluorescence assay; format: ADME
# Cytochrome P450 3A4, sequence (P08684 whole entry): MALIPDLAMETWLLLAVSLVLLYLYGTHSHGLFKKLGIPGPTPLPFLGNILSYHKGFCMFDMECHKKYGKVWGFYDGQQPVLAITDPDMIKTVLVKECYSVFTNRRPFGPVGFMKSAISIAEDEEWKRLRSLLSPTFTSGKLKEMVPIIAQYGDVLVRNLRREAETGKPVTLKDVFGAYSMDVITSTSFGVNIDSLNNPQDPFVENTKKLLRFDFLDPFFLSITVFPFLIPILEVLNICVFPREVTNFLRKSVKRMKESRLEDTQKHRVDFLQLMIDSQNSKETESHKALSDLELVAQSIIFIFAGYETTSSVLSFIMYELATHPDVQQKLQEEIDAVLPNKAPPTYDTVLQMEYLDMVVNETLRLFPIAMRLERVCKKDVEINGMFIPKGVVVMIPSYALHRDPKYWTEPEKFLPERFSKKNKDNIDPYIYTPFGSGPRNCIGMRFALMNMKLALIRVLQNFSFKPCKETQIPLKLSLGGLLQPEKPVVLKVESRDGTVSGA
# Aurora kinase A = molecular target: T1, Aurora kinase A (Homo sapiens, UniProt O14965); test: Inhibition of recombinant AURKA (unknown origin) preincubated for 15 mins prior to ATP addition by FRET-based homogenous assay
# T1 sequence (O14965 whole entry): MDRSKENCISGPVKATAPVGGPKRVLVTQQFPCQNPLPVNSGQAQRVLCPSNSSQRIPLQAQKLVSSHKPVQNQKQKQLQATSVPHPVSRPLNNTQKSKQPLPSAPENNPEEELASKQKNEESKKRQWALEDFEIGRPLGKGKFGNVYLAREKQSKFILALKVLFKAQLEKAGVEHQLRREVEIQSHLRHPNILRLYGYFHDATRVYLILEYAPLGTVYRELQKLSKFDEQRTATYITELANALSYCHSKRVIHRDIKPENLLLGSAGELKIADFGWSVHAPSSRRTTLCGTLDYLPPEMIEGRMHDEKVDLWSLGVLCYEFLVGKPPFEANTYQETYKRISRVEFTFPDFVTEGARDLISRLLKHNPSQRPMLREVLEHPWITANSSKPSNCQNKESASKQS
# HCT-116 = test: Induction of chromosome segregation defect in human HCT116 cells assessed as anaphase and telophase cells with lagging chromosomes at 500 nM incubated for 6 hrs post double thymidine block by DAPI staining-based immunofluorescence microscopic analysis (reference value: 19 +/- 2%); format: functional
# [2] = molecular target: Mitogen-activated protein kinase 10 (Homo sapiens, UniProt P53779); test: Inhibition of human JNK3 by millipore radiometric assay
# Mitogen-activated protein kinase 10, sequence (P53779 whole entry): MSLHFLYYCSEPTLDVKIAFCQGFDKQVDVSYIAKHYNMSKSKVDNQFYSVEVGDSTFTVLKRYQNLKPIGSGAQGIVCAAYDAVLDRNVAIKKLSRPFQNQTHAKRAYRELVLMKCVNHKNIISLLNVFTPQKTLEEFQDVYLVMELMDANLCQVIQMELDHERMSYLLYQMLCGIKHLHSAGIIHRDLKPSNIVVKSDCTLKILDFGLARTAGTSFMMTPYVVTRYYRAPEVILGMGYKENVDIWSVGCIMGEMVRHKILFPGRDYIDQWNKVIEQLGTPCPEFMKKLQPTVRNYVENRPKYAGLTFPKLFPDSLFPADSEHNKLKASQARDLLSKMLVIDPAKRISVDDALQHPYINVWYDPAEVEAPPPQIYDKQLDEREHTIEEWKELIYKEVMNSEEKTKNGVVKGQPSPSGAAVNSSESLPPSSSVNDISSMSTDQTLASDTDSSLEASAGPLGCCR
# Method in brief: (§2)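 Radiometric profiling against a 278-kinase panel was done with ATP at Km. Half-maximal inhibitory concentrations were then determined for the kinases most inhibited.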
# [3] = Cytotoxicity against HMEC after 5 days by sulforhodamine B assay; format: cell-based; settings: human, HMEC cells
# Method in brief: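 Cells were seeded at 800–6000 per well according to growth rate, 24 h before compound overlay. After culture they were fixed in situ and stained with sulforhodamine B. GI50 was calculated by curve fitting.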
# [4] = Half life in dog liver microsomes at 1 uM by LC-MS analysis; format: ADME, Canis lupus familiaris
# [5] = molecular target: Aurora kinase B/Inner centromere protein (Homo sapiens, UniProt Q96GD4); test: Inhibition of AURKB/INCENP (unknown origin) transfected in human HCT116 cells after 4 hrs by near infrared imager analysis; format: cell-based, HCT-116
# Aurora kinase B/Inner centromere protein, sequence (Q96GD4 whole entry): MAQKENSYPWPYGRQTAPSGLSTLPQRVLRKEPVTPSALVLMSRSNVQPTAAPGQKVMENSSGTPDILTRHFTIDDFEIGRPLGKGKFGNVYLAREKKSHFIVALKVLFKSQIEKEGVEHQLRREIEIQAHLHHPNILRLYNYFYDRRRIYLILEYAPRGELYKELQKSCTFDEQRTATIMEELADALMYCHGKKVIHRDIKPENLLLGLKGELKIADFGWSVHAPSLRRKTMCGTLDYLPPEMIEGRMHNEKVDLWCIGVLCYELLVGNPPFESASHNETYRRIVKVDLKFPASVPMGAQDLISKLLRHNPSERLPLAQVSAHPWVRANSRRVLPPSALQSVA
# Aurora kinase B/Inner centromere protein, sequence (Q9NQS7 whole entry, further chain): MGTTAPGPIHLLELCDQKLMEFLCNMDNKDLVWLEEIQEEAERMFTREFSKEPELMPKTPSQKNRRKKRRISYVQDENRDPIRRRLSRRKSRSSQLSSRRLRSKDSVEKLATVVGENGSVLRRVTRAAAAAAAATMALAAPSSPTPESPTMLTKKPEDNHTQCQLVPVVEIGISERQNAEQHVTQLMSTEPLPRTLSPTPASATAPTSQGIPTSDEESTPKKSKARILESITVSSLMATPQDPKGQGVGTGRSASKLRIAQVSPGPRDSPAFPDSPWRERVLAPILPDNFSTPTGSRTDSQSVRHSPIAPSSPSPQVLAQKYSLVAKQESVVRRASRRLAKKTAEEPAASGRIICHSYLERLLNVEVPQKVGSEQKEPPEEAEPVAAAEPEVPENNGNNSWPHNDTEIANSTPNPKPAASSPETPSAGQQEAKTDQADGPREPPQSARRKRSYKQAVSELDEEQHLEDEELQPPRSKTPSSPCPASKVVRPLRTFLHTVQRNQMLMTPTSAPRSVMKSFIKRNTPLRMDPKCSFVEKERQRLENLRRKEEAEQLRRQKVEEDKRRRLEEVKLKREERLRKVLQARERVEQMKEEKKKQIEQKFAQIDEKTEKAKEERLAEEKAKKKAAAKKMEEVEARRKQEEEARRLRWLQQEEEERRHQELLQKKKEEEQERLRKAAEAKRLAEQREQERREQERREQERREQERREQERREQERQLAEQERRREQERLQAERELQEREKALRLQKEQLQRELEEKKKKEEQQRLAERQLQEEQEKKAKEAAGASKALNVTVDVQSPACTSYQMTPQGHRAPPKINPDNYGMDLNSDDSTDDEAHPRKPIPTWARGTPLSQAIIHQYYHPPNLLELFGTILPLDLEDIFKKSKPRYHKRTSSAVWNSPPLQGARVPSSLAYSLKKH
# Method in brief: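 HCT116 cells transfected with wild-type TTK were arrested with nocodazole (200 ng/mL, 17 h). They were pretreated with MG132 (15 μM, 30 min), then exposed to compound or DMSO for 4 h. Blots were probed for phospho-TTK (Thr12/Ser15), phospho-Aurora A (Thr288)/B (Thr232), TTK and GAPDH. Bands were quantified by near-infrared imaging, and EC50 was fitted.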
# SW48 [6] = test: Antitumor activity against human SW48 cells xenografted in CD-1 nude mouse assessed as tumor growth inhibition at 30 mg/kg, po qd administered for 21 days measured 3 times per week during compound dosing relative to vehicle-treated control; format: functional; settings: SW48, 504 h, read-out: TGI
# Method in brief: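 Randomization into groups (n = 7) at 80–120 mm³ mean tumor volume. Compound was given orally once daily for 21 days in 10% NMP/40% PEG400/50% DI water, top dose 30 mg/kg. Tumor volume (x²y/2) was taken three times weekly, and TGI was calculated against vehicle.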
# MDA-MB-231 = test: Cytotoxicity against human MDA-MB-231 cells after 5 days by sulforhodamine B assay; format: functional; settings: MDA-MB-231, 120 h; method in brief: as §1
# [7] = molecular target: T2, Dual specificity protein kinase TTK (Homo sapiens, UniProt P33981); test: Competitive inhibition of amino terminal GST-fused full length human TTK using His6-SUMO-TTK-N as substrate by Lineweaver-Burk plot analysis in presence of ATP; settings: read-out: Ki(app)
# T2 sequence (P33981 whole entry): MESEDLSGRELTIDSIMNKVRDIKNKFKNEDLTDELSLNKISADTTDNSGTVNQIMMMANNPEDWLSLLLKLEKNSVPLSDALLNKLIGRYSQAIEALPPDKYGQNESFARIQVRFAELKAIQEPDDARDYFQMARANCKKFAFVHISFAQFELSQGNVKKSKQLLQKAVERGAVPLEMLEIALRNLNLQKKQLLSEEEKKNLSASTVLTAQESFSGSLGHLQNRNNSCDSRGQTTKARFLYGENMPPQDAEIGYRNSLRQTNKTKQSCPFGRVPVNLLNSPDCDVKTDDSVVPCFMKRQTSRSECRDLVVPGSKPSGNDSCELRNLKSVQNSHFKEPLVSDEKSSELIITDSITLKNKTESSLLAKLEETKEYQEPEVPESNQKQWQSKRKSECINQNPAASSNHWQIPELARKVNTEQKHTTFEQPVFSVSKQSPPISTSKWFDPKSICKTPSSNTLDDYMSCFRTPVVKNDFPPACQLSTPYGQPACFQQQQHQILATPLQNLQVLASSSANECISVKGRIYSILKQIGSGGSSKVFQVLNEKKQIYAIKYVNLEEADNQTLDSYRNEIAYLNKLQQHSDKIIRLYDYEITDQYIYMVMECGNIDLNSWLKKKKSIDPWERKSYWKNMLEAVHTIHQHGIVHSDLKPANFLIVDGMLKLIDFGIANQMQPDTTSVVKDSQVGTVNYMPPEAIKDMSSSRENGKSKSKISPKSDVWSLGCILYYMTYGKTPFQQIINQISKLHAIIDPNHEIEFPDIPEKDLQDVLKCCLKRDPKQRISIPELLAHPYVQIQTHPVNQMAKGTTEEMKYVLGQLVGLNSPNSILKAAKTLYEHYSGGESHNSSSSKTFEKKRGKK
# [8] = Half life in mouse liver microsomes at 1 uM by LC-MS analysis; format: ADME; settings: liver microsomes
# SW-620 = test: Cytotoxicity against human SW620 cells after 5 days by sulforhodamine B assay; format: functional; settings: SW-620, 120 h; method in brief: as §1
# [9] = molecular target: Mast/stem cell growth factor receptor Kit (Homo sapiens, UniProt P10721, V560G); test: Inhibition of human cKit V560G mutant by millipore radiometric assay; method in brief: as §2
# Mast/stem cell growth factor receptor Kit, sequence (P10721 26-976 V560G limits assumed): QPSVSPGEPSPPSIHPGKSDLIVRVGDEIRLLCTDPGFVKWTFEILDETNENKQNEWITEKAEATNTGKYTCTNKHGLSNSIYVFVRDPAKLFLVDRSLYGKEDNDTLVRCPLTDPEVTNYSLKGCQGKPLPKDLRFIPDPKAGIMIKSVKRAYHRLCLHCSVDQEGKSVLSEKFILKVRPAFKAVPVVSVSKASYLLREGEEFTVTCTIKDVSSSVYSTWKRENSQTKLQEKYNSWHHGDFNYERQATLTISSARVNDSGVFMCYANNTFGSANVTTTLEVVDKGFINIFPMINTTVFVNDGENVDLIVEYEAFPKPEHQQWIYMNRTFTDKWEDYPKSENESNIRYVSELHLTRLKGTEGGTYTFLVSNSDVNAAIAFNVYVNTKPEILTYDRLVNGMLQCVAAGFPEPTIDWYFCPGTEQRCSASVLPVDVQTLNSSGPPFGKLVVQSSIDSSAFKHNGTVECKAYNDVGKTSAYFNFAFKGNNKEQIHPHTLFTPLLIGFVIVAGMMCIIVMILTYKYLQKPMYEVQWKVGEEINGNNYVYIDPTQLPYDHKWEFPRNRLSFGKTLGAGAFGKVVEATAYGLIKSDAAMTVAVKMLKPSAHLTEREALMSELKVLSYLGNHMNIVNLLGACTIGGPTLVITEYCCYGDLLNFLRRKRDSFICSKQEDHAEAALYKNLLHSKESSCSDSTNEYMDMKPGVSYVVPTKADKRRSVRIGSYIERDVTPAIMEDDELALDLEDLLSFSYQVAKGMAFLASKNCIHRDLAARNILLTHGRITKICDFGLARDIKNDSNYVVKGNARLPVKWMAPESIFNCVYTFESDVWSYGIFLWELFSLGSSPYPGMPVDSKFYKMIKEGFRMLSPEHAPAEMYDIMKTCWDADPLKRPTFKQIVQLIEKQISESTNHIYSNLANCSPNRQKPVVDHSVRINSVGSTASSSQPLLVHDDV
# BT-474 = test: Cytotoxicity against human BT474 cells after 5 days by sulforhodamine B assay; format: functional; settings: BT-474, 120 h; method in brief: as §1
# [10] = molecular target: Proto-oncogene tyrosine-protein kinase receptor Ret (Homo sapiens, UniProt P07949); test: Inhibition of human Ret by millipore radiometric assay; method in brief: as §2
# Proto-oncogene tyrosine-protein kinase receptor Ret, sequence (P07949 whole entry): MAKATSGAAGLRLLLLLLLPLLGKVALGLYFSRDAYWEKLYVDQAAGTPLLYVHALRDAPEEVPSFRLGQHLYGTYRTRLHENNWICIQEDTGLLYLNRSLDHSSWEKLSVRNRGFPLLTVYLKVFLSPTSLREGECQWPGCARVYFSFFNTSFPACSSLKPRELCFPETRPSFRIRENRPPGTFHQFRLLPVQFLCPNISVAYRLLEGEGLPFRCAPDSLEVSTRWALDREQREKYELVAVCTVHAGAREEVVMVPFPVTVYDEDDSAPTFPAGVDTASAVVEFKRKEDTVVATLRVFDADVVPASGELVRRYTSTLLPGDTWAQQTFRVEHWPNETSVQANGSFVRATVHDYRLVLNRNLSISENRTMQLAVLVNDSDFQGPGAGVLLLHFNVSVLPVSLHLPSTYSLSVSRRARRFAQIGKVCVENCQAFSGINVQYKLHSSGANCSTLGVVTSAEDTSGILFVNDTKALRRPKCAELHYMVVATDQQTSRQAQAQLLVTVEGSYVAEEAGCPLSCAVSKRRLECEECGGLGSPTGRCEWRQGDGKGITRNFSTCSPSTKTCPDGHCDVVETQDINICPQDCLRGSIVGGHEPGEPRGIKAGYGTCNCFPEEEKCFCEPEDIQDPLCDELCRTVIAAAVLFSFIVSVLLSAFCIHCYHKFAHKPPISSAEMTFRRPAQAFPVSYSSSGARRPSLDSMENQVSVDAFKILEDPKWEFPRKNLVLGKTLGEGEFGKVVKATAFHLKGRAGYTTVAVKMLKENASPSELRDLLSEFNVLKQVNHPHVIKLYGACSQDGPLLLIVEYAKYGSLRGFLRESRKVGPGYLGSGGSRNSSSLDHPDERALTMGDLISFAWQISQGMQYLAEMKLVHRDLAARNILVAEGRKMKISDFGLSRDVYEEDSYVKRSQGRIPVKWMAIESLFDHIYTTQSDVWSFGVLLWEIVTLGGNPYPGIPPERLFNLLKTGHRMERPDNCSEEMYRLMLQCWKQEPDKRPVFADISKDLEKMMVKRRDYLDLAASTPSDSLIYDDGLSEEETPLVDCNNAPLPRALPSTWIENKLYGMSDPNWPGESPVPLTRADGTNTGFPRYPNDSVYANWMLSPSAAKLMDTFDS
# [11] = Cytotoxicity against human OVCAR3 cells after 5 days by sulforhodamine B assay; format: functional, OVCAR-3
# A2780 = test: Cytotoxicity against human A2780 cells after 5 days by sulforhodamine B assay; format: functional; settings: A2780, 120 h; method in brief: as §1
structure (smiles),measurement,setting,value
O=C(N[C@@H](c1ccccn1)C1CC1)c1ccc2[nH]nc(-c3ccc(N4[C@H]5CC[C@H]4CC(O)C5)cc3)c2c1 (stereo in doubt; 75),GI50,SW48 [1],19 nM
same,GI50,HT-29,18 nM
same,IC50,Cytochrome P450 3A4,1300 nM
same,IC50,Aurora kinase A,1300 nM
same,Activity,HCT-116,94%
same,IC50,[2],68 nM
same,GI50 at 120 h,[3],> 30000 nM
same,half-life at 1 µM,[4],> 1 h
same,EC50,[5],> 6000 nM
same,inhibition in vivo at 30 mg/kg,SW48 [6],66%
same,GI50,MDA-MB-231,70 nM
same,Ki,[7],0.7 nM
same,half-life at 1 µM,[8],> 1 h
same,GI50,SW-620,30 nM
same,IC50,[9],490 nM
same,GI50,BT-474,15 nM
same,IC50,[10],2800 nM
same,GI50,[11],80 nM
same,GI50,A2780,20 nM
